In ChEMBL document CHEMBL1152958 (Bioorg Med Chem, 2009):
pIC50: −log10 of the molar value.

Key:
[1] = biological target: T1, Prostaglandin G/H synthase 2 (Ovis aries, UniProt P79208); assay: Inhibition of COX2 in sheep placental vesicle by enzyme immunoassay; settings: for pIC50: read-out: IC50
T1 sequence (P79208 whole entry): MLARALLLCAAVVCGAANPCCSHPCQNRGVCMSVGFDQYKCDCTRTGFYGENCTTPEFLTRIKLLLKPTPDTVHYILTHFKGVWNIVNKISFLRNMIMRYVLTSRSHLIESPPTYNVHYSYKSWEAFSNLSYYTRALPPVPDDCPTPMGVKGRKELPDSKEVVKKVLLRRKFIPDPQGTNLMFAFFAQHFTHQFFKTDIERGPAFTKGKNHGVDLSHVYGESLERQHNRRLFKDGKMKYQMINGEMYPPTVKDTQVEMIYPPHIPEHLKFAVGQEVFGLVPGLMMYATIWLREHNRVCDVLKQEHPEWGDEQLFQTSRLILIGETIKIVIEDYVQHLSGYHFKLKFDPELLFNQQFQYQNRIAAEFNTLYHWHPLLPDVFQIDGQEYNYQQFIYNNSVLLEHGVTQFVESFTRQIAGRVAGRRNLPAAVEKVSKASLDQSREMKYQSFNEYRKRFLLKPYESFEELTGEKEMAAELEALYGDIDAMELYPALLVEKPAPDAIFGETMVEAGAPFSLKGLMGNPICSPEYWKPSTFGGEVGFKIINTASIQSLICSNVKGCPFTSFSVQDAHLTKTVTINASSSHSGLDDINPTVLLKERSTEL

[2] = biological target: T2, Prostaglandin G/H synthase 1 (Ovis aries, UniProt P05979); assay: Inhibition of COX1 in ram seminal vesicle by enzyme immunoassay; settings: for pIC50: read-out: IC50
T2 sequence (P05979 whole entry): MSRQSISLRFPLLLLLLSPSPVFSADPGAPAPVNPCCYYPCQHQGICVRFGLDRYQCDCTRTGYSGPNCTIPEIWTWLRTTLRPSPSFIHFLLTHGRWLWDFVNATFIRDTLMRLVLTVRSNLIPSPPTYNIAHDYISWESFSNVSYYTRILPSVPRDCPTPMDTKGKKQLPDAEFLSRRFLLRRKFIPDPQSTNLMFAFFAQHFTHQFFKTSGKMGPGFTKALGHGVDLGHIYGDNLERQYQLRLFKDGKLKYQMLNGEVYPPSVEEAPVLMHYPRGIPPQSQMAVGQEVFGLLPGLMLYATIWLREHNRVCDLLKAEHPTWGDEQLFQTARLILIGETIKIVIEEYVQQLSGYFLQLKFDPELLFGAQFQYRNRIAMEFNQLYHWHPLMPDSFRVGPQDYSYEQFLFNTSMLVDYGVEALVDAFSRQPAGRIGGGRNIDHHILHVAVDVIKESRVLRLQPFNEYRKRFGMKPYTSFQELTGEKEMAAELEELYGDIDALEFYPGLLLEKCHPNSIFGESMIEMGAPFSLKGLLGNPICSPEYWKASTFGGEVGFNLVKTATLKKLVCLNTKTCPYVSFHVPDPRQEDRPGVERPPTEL
Procedure, shortened: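 PGE2, the main arachidonic acid metabolite, was quantified by competitive enzyme immunoassay.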

[3] = biological target: T3, Polyunsaturated fatty acid 5-lipoxygenase (Homo sapiens, UniProt P09917); assay: Inhibition of 5LOX-mediated LTB4 formation in stimulated human polymorphonuclear leukocytes; settings: for pIC50: read-out: IC50
T3 sequence (P09917 whole entry): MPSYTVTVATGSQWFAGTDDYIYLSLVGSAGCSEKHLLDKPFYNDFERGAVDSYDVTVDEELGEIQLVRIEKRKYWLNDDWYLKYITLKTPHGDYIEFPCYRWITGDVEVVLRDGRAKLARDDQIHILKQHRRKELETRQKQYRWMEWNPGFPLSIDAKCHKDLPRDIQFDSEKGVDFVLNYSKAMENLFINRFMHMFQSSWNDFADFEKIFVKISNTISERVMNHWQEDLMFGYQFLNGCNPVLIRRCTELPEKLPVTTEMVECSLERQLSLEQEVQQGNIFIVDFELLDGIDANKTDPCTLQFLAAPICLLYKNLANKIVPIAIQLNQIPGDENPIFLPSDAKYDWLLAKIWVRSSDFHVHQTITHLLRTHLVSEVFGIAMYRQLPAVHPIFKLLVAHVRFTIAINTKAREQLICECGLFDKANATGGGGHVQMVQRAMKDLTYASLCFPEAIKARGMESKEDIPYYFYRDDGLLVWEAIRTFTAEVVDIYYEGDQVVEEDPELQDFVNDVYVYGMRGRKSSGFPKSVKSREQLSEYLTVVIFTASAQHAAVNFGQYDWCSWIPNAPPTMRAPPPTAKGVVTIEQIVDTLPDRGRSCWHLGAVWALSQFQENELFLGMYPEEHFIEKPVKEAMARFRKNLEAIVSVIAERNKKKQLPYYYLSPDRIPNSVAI
Procedure, shortened: (§1)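 5-LOX-mediated LTB4 formation was measured in stimulated human polymorphonuclear leukocytes in 96-well format. For IC50, at least 3 concentrations were tested in at least 3 independent experiments, each in duplicate, and IC50 was derived from a semilogarithmic dose plot. Results are given as means ± S.D.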

[4] = biological target: T4, Polyunsaturated fatty acid 5-lipoxygenase (Homo sapiens) (UniProt P09917); assay: Inhibition of 5LOX-mediated LTB4 formation in stimulated human polymorphonuclear leukocytes at 8 uM
T4 sequence (whole entry): T3 sequence (P09917 whole entry)
Procedure, shortened: as §1, with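 “format. […]” for “format.”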

[5] = biological target: T5, Prostaglandin G/H synthase 2 (Ovis aries) (UniProt P79208); assay: Inhibition of COX2 in sheep placental vesicle at 8 uM by enzyme immunoassay
T5 sequence (whole entry): T1 sequence (P79208 whole entry)

[6] = biological target: T6, Prostaglandin G/H synthase 1 (Ovis aries) (UniProt P05979); assay: Inhibition of COX1 in ram seminal vesicle at 8 uM by enzyme immunoassay; assay type: tissue-based
T6 sequence (whole entry): T2 sequence (P05979 whole entry)

SMILES | pIC50 [1] | pIC50 [2] | pIC50 [3] | inhibition [4] [%] | inhibition [5] [%] | inhibition [6] [%] | IC50 [1] | IC50 [2] | IC50 [3]
C=CCc1ccc(O)c(-c2ccc(OC)c(/C=C\C)c2)c1 | 6.05 | 5.55 | 5.96 | 99.9 | 62.7 | 68.6 |  |  | 
C=CCc1ccc(O)c(-c2ccc(O)c(CC=C)c2)c1 [HONOKIOL] | 5.68 | 5.74 | 5.38 | 94 | 88.3 | 91 |  |  | 
C=CCc1ccc(O)c(-c2ccc(OC)c(CC=C)c2)c1 [METHYLHONOKIOL] | 7.22 | 7.00 | 5.82 | 96.4 | 95.3 | 90.8 |  |  | 
C=CCc1ccc(O)c(-c2ccc(O)c(/C=C/C)c2)c1 | 5.57 | 6.22 | 6.00 | 100 | 75.1 | 84.8 |  |  | 
C=CCc1ccc(OC)c(-c2ccc(OC)c(CC=C)c2)c1 | 5.11 | 4.94 | 4.82 | 27.8 | 47.8 | 45.1 |  |  | 
CCCc1ccc(O)c(-c2ccc(O)c(CCC)c2)c1 | 5.68 | 6.10 | 5.77 | 99.9 | 81.6 | 89.6 |  |  | 
CCCc1ccc(OC)c(-c2ccc(OC)c(CCC)c2)c1 | 5.16 | < 4.70 |  | 24.4 | 49.4 | 27.3 |  |  | 
C=CCc1ccc(O)c(-c2ccc(OC)c(/C=C/C)c2)c1 | 6.70 | 6.15 | 5.68 | 99.3 | 81.5 | 80.5 |  |  | 
COc1ccc(-c2cc(CC3CO3)ccc2O)cc1CC1CO1 (centres undefined) |  |  |  |  |  |  | Not Active | Not Active | Not Active
CCCc1ccc(O)c(-c2ccc(OC)c(CCC)c2)c1 |  | 5.11 | 5.85 | 97.1 | 11.6 | 56.5 |  |  | 
C=CCc1ccc(OC(C)=O)c(-c2ccc(OC(C)=O)c(CC=C)c2)c1 |  |  | 5.35 | 64.9 | 13.8 | 6.8 |  |  | 
C=CCc1ccc(OC(C)=O)c(-c2ccc(OC)c(CC=C)c2)c1 | 5.31 |  | 5.66 | 76.3 | 56.3 | 18 |  |  | 
